ChEMBL document CHEMBL2163256, “6-(methylamino)hexane-1,2,3,4,5-pentanol 4-(((1S,2S)-1-hydroxy-2,3-dihydro-1H,1'H-[2,2-biinden]-2-yl)methyl)benzoate (PH46A): a novel small molecule with efficacy in murine models of colitis” (J Med Chem, 2012)
Active and inactive are the calls of the source. The calls are words filed in the database; no cut-off is given here.

Legend:
Mus musculus [1] = assay: Antiinflammatory activity against DSS-induced colitis BALB/c mouse model assessed as decrease in disease activity index at 30 mg/kg, po qd for 7 days relative to vehicle-treated control; assay type: functional, organism-based; parameters: dose 30 mg/kg
In short: (§1)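 Female SPF BALB/c mice, 6−8 weeks old; colitis induced by 5% DSS in tap drinking water (renewed every second day) for 7 days. Daily oral dosing for 7 days as suspension/solution in 0.5% carboxymethyl cellulose/2% Tween 80. Daily body weight; DAI per mouse each day from weight loss, occult blood and stool consistency; colon length at autopsy. Mean ± SEM, n = 6−7.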

Mus musculus [2] = assay: Antiinflammatory activity against DSS-induced colitis BALB/c mouse model assessed as decrease in disease activity index at 10 mg/kg, po qd for 7 days relative to vehicle-treated control; assay type: functional, organism-based; parameters: dose 10 mg/kg; in short: as §1
Mus musculus [3] = assay: Antiinflammatory activity against DSS-induced colitis BALB/c mouse model assessed as increase in colon lenght at 30 mg/kg, po qd for 7 days relative to vehicle-treated control; assay type: functional, organism-based; parameters: dose 30 mg/kg; in short: as §1
Mus musculus [4] = assay: Antiinflammatory activity against DSS-induced colitis BALB/c mouse model assessed as increase in colon lenght at 10 mg/kg, po qd for 7 days relative to vehicle-treated control; assay type: functional, organism-based; parameters: dose 10 mg/kg; in short: as §1
Mus musculus [5] = assay: Toxicity in DSS-induced colitis BALB/c mouse model assessed as overt reactions at 30 mg/kg, po qd for 7 days relative to vehicle-treated control; assay type: organism-based; parameters: dose 30 mg/kg, route oral; settings: in vivo, 168 h
Mus musculus [6] = assay: Antiinflammatory activity against DSS-induced colitis BALB/c mouse model assessed as decrease in disease activity index at 30 mg/kg, po qd for 7 days measured on day 6 relative to vehicle-treated control; assay type: functional, organism-based; parameters: dose 30 mg/kg; in short: as §1
Mus musculus [7] = assay: Antiinflammatory activity against DSS-induced colitis BALB/c mouse model assessed as decrease in disease activity index at 5 mg/kg, po qd for 7 days measured on day 7 relative to vehicle-treated control; assay type: functional; parameters: scale not given: the % may be the effect or the level left; in short: as §1
Mus musculus [8] = assay: Antiinflammatory activity against DSS-induced colitis BALB/c mouse model assessed as reduction in TNFalpha level at 5 mg/kg, po qd for 7 days measured on day 7 relative to vehicle-treated control; assay type: functional, organism-based; parameters: dose 5 mg/kg
In short: (§2)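 DSS colitis in female BALB/c mice (5% DSS in drinking water, 7 days, daily oral dosing). At autopsy, colon remaining after histology sampling snap-frozen, stored at −20 °C, thawed, contents removed, chopped and homogenized; supernatant protein determined. IL1b, IL6 and TNFα in colon supernatant by sandwich ELISA, expressed as ng/mg. Mean ± SEM, n = 6−7.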

Mus musculus [9] = assay: Antiinflammatory activity against DSS-induced colitis BALB/c mouse model assessed as reduction in histological colon damage score at 5 mg/kg, po qd for 7 days measured on day 7 relative to vehicle-treated control; assay type: functional; parameters: scale not given: the % may be the effect or the level left
In short: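 After 7 days of 5% DSS with daily oral dosing, about 1 cm distal colon was fixed in 10% formaldehyde-saline, paraffin-embedded, cut into 5 μm serial sections and H&E-stained. Scoring covered cell infiltration (0−3) and extent of injury (0−3), done blinded by two independent observers.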

Mus musculus [10] = assay: Antiinflammatory activity against DSS-induced colitis BALB/c mouse model assessed as reduction in IL1b level at 5 mg/kg, po qd for 7 days measured on day 7 relative to vehicle-treated control; assay type: functional, organism-based; parameters: dose 5 mg/kg; in short: as §2
Mus musculus [11] = assay: Antiinflammatory activity against DSS-induced colitis BALB/c mouse model assessed as decrease in myeloperoxidative activity at 5 mg/kg, po qd for 7 days measured on day 7 relative to vehicle-treated control; assay type: functional; parameters: scale not given: the % may be the effect or the level left
In short: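 In the 7-day 5% DSS BALB/c colitis model with daily oral dosing, colon MPO was measured in homogenized snap-frozen colon supernatant (protein determined) by a standard method.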

Mus musculus [12] = assay: Antiinflammatory activity against DSS-induced colitis BALB/c mouse model assessed as reduction in IL6 level at 5 mg/kg, po qd for 7 days measured on day 7 relative to vehicle-treated control; assay type: functional, organism-based; parameters: dose 5 mg/kg; in short: as §2
Mus musculus [13] = assay: Antiinflammatory activity against DSS-induced colitis BALB/c mouse model assessed as prevention of body weigth loss at 5 mg/kg, po qd for 7 days measured on day 7 relative to vehicle-treated control; assay type: functional; in short: as §1
Mus musculus [14] = assay: Antiinflammatory activity against DSS-induced colitis BALB/c mouse model assessed as reduction in shortening of colon at 5 mg/kg, po qd for 7 days measured on day 7 relative to vehicle-treated control; assay type: functional; parameters: scale not given: the % may be the effect or the level left; in short: as §1

## O=C(O)c1ccc(C[C@]2(C3=Cc4ccccc4C3)Cc3ccccc3[C@H]2O)cc1
Mus musculus [1]
  Activity: Active
Mus musculus [2]
  Activity: inactive
Mus musculus [3]
  Activity: Active
Mus musculus [4]
  Activity: inactive
Mus musculus [5]
  Activity: Non-toxic

## O=C(O)c1ccc(C[C@]2(C3=Cc4ccccc4C3)Cc3ccccc3[C@@H]2O)cc1
Mus musculus [6]
  Activity: inactive
Mus musculus [1]
  Activity: Active
Mus musculus [3]
  Activity: Active
Mus musculus [5]
  Activity: Non-toxic

## C[C@]12C=CC(=O)C=C1CC[C@@H]1[C@@H]2[C@@H](O)C[C@@]2(C)[C@H]1CC[C@]2(O)C(=O)CO [PREDNISOLONE]
Mus musculus [7]
  Activity: 50%
Mus musculus [8]
  Activity: Active
Mus musculus [9]
  Activity: 26%
Mus musculus [10]
  Activity: Active
Mus musculus [11]
  Activity: 54%
Mus musculus [12]
  Activity: Active
Mus musculus [13]
  Activity: 12.6%
Mus musculus [14]
  Activity: 39%
